KCNQ1 pot – potentiators or activators of KCNQ1 channel, primary screen, cell-based, thallium flux, high-throughput. Potassium voltage-gated channel subfamily KQT member 1 (Homo sapiens), P51787. actives 0.35% (n = 310,000). AID 2648, 2010. CHO-K1 KCNQ1, thallium flux FluxOR fluorescence; hits give high values. B-score at 10 µM;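 active = fluorescence ratio B-score, a plate-corrected score, at least three library SD, with initial intensity B-score within 5 SD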
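Assay system: CHO-K1 cells stably expressing KCNQ1; Medium: assay buffer with matched DMSO; Also added: K+/Tl+ depolarizing stimulus; Dosing: single dose; Timing: dye 90 min, compound 20 min, room temperature; Measured by: kinetic FluxOR thallium fluorescence, 10-s 1-Hz baseline, 110-s post-stimulus read; Read-out: peak-minus-minimum fluorescence over initial fluorescence, negative-control normalized, B-scored.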
KCNK3 inh – human KCNK3 channel inhibitors, primary screen, CHO cells, FluxOR thallium flux, B-score. B-score at 10 µM. actives 0.84% (n = 340,000). Potassium channel subfamily K member 3 (Homo sapiens), O14649. FluxOR fluorescence; hits give low values;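 active = B-score under library mean minus 4 SD, starting fluorescence ratio at most library mean plus 5 SD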;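 note: more negative B-score means stronger inhibition of thallium flux through KCNK3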
hERG rescue – hERG rescue from dofetilide block, primary screen, cell-based, CHO-hERG, FluxOR thallium flux, dofetilide IC70. Voltage-gated inwardly rectifying potassium channel KCNH2 (Homo sapiens), Q12809. activation (rescue from dofetilide block), less the hit threshold, % at 10 µM. actives 0.51% (n = 310,000). AID 1511, 2009. dofetilide IC70 present;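 active = activation above the mean of controls blocked by dofetilide plus 5 SD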;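 note: thallium influx through hERG after potassium depolarization seen as dye fluorescence rise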
Target sequence (Q12809 whole entry, looked up): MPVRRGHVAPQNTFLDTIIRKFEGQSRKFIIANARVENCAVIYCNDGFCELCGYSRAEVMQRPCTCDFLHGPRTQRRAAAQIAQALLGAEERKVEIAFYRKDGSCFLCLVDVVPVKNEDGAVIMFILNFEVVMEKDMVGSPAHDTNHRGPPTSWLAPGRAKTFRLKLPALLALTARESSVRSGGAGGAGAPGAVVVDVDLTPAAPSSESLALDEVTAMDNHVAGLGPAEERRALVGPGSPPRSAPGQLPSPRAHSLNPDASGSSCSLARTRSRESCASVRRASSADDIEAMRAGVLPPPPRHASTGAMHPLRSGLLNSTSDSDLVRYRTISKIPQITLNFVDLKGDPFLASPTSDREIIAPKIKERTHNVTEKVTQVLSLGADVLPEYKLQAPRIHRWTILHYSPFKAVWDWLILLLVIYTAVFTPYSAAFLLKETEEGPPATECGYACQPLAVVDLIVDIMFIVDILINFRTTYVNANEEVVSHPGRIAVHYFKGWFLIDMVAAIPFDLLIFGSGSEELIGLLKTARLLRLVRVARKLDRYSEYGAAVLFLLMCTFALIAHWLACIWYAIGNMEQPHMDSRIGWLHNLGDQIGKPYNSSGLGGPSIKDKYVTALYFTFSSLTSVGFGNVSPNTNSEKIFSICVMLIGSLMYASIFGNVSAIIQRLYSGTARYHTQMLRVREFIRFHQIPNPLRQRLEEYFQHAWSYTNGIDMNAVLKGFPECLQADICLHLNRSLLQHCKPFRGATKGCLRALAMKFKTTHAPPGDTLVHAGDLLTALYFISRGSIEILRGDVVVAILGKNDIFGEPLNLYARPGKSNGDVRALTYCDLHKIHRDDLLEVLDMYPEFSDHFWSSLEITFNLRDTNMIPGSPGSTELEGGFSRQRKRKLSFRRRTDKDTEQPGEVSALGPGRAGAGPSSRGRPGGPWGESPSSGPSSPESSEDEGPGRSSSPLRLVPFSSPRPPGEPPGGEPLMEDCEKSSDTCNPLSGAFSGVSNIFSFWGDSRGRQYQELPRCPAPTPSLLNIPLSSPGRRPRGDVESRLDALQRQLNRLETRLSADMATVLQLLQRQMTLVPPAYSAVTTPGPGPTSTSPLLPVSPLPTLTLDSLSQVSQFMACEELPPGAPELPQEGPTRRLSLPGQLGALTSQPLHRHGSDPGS
Kir21 inh – inhibitors of mouse Kir2.1 inward-rectifier potassium channel; Inward rectifier potassium channel 2 (Mus musculus), P35561; HEK293-Kir2.1, FluxOR thallium flux fluorescence; hits give low values; B-score at 10 µM; actives 0.85% (n = 310,000); AID 1672, 2009;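 active = fluorescence ratio B-score at or below minus 3 SD of library scores, with starting-brightness B-score within 2 SD, cut at about -4.2 in these data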;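 note: channel flux triggered by added potassium and thallium sulfate stimulus; B-score of peak minus minimum fluorescence over baseline after thallium stimulus; more negative B-score means stronger Kir2.1 block with less thallium influx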
KCNQ1 block – inhibitors of human KCNQ1 channel, primary screen, cell-based, thallium flux, high-throughput | Potassium voltage-gated channel subfamily KQT member 1 (Homo sapiens), P51787 | CHO-K1 KCNQ1, FluxOR thallium flux fluorescence; hits give high values | B-score at 10 µM | actives 1.3% (n = 310,000);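 active = compounds whose thallium flux B-score, printed positive for inhibition, exceeds three library SD while starting fluorescence stays within three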;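 note: channel opened by potassium depolarization with thallium stimulus after 20 min compound exposure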
KCNK9 inh – KCNK9 potassium channel inhibitors, primary screen, HEK293 cells, thallium flux | Potassium channel subfamily K member 9 (Homo sapiens), Q9NPC2 | FluxOR thallium flux fluorescence; hits give low values | B-score at 10 µM | actives 1.2% (n = 310,000);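 active = ratio B-score over 3 SD below the library mean, with starting fluorescence within 5 SD of its mean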;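 note: negative B-score means less thallium flux so channel inhibition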
KCNK9 block conf – KCNK9 potassium channel inhibitors, confirmation, HEK293 cells, thallium flux, duplicate | actives 43% (n = 4,900) | AID 492992, 2010 | shares compounds with KCNK9 inh | inhibition, % at 10 µM | FluxOR thallium flux fluorescence;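 active = thallium signal inhibited by more than 5 SD of the compound-free buffer control wells, on both duplicate plates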;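 note: 0% = assay buffer control wells without compound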
Kir21 sel – mouse Kir2.1 channel inhibition, confirmation, selectivity assay for KCNK9 modulator project, cell-based, HEK293, thallium flux | actives 4% (n = 4,900) | Kir2.1 cells, FluxOR thallium flux fluorescence | inhibition, % at 10 µM | shares compounds with KCNK9 inh | AID 492993, 2010;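 active = thallium signal drop more than 5 SD beyond the mean of the no-compound control wells, seen in both duplicate plates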;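 note: signal is fluorescence rise after thallium addition divided by baseline fluorescence; plate controls were assay buffer only for no effect and full block by chlorpromazine control for full effect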
KCNK9 uninduced – thallium flux in non-induced HEK293 cells, confirmation, counter-screen for KCNK9 inhibitor project, cell-based, second counter screen, non-induced KCNK9-HEK293. shares compounds with KCNK9 inh. FluxOR thallium flux. inhibition, % at 10 µM. actives 40% (n = 4,900). AID 492997, 2010;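 active = thallium signal drop beyond 5 SD of the untreated control mean, on both duplicate plates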;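 note: plate controls were buffer only IC0 wells for no effect and SID17386958 at its maximal inhibitory level for full effect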
Active calls of the source: *; i = inactive; nt = no result given; ! = repeats disagree. Hits are enriched below; roughly 3.8% of the tested compounds scored in any of these assays.

SMILES	KCNQ1 pot	KCNK3 inh	hERG rescue	Kir21 inh	KCNQ1 block	KCNK9 inh	KCNK9 block conf	Kir21 sel	KCNK9 uninduced
COCCn1c(-c2ccc(OC)cc2)cnc1SCC(=O)Nc1cc(C)on1	i	i	-2	-0.05	i	i	nt	nt	nt
Cc1ccc(-c2nc3ncccc3o2)cc1NC(=O)COc1ccccc1	i	i	-3	0.37	i	i	nt	nt	nt
Clc1ccc(/C=C/c2nc3ccccc3[nH]2)cc1	i	i	-7	1.2	i	i	nt	nt	nt
O=C(c1cccs1)N1CCN(Cc2cccc([N+](=O)[O-])c2)CC1	i	i	-4	-0.63	i	i	nt	nt	nt
O=C(Nc1ccc(Cl)c(C(=O)N2CCOCC2)c1)c1ccccc1	i	i	-10	-0.69	i	i	nt	nt	nt
Brc1csc(C=Nc2ccc3c(c2)OCCOCCOCCOCCO3)c1	i	i	1	-2.8	i	i	nt	nt	nt
Cc1cccc(NC(=O)CCNC(=O)c2ccco2)c1C	i	i	-5	1.7	i	i	nt	nt	nt
Cc1cc(C(=O)N2CCCC(N3CCN(c4cccc(C(F)(F)F)c4)CC3)C2)c(C)o1 (stereo not given)	i	i	-16	0.28	i	i	i	i	i
CC1(c2ccc(OC(F)F)cc2)NC(=O)N(CC(=O)Nc2ccc3c(c2)OCO3)C1=O (stereo not given)	13*	i	-16	-1.1	i	-9.8*	i	i	31%*
NC(=O)CC(NC(=O)Cc1ccc(Br)cc1)c1ccc(N2CCN(c3ccccc3)CC2)c([N+](=O)[O-])c1 (stereo not given)	i	i	-7	-0.27	i	i	nt	nt	nt
COCCn1c(SCc2ccc(F)cc2)nc2ccccc2c1=O	i	i	-8	-0.08	i	-15*	68%*	i	38%*
COc1ccc(NC(=O)CNS(=O)(=O)c2ccc(Cl)cc2)cc1	i	i	-2	0.71	i	i	nt	nt	nt
Fc1ccccc1N1CC(c2ccccc2)C(c2cccs2)=N1 (stereo not given)	i	i	-9	1.9	i	-8.6*	34%*	i	43%*
COc1c(C)cc(C(=O)C2CCCN(C(=O)/C=C/c3ccccn3)C2)cc1C (stereo not given)	i	i	-16	-0.45	i	i	i	i	i
Cc1cc(C(=O)N/N=C/c2ccc(-c3cccc(Cl)c3)o2)n[nH]1	i	i	-10	-1	i	-14*	34%*	i	32%*
CN(Cc1ccc(F)cc1)C(=O)CNC(=O)C1CCCCC1	i	i	-5	-0.8	i	i	nt	nt	nt
Cc1ccc(C(=O)CC(=O)c2ccccc2C)c(O)c1	i	i	2	0.16	i	i	nt	nt	nt
NC(=O)N\N=C/C=C/C=C/c1ccc(F)cc1	i	i	-4	1.7	i	i	nt	nt	nt
O=C1c2ccccc2C(Nc2ccc(Cl)cn2)N1c1ccccn1 (stereo not given)	i	i	-8	-0.09	i	-9.8*	37%*	i	i
CC(C)Cn1c(/C=N/Nc2nc3ccccc3[nH]2)nc2ccccc21	i	i	-4	-1.5	11*	i	27%*	i	i
COc1cc(C)ccc1N(CCCN1C(=O)c2cccc3cccc(c23)C1=O)C(=O)c1cccs1	i	i	-22	1.2	i	-14*	80%*	i	34%*
O=C(CNC(=O)c1ccccc1)OCCOc1cccc(Cl)c1	i	i	-16	0.52	i	i	nt	nt	nt
COc1ccccc1OCC(=O)NNc1c2ccccc2nc2ccccc12	i	i	-4	0.8	i	i	nt	nt	nt
O=C(O)c1cccc(-c2ccc(/C=N/n3cnc4sc5c(c4c3=O)CCCC5)o2)c1	i	nt	-19	-1	i	i	nt	nt	nt
O=C(NCCNc1ccc([N+](=O)[O-])cc1C(F)(F)F)c1ccccc1F	i	i	-6	-1.3	i	i	i	i	i
SMILES	KCNQ1 pot	KCNK3 inh	hERG rescue	Kir21 inh	KCNQ1 block	KCNK9 inh	KCNK9 block conf	Kir21 sel	KCNK9 uninduced
COc1ccc(C(=O)C2CCCN(C/C=C/c3ccccc3OC)C2)c(OC)c1 (stereo not given)	i	i	-20	-2.7	i	i	i	i	i
COc1ccccc1C(c1nnnn1C(C)(C)C)N1CCCCCC1 (stereo not given)	i	i	-3	-2.4	i	-8.9*	30%*	i	28%*
Cc1cccc(C)c1OCC(O)CN1CCC(CN2C(=O)c3cccc4cccc(c34)C2=O)CC1 (stereo not given)	i	i	-22	1.1	i	i	i	i	i
O=C(O)c1ccc(N=NNc2cccc([N+](=O)[O-])c2)cc1	i	i	-1	1.5	i	i	nt	nt	nt
O=C(NCCC(=O)N1CCN(Cc2c(F)cccc2Cl)CC1)c1ccc(Cl)cc1	nt	i	nt	nt	nt	nt	nt	nt	nt
O=C(COc1c(F)c(F)c(C(F)(F)F)c(F)c1F)Nc1ccc(N2CCOCC2)c(Cl)c1	i	i	-5	1.2	i	i	nt	nt	nt
COC(=O)c1cc(=O)n(-c2ccccc2)c(=Nc2ccccc2)s1	i	i	-10	-0.55	i	i	nt	nt	nt
Cc1cccc(-c2noc(CN(C(=O)CCc3ccccc3)C(C)C)n2)c1	i	i	-6	3	i	i	i	i	26%*
CCn1c(SCc2ccc(Cl)cc2Cl)nc2nc3c(cc2c1=O)CCCC3	i	i	-13	0.32	i	i	i	i	i
COc1cccc(C(=O)C2CCCN(C/C=C/c3ccccc3OC)C2)c1 (stereo not given)	i	i	-33	0.02	i	i	i	i	i
COCCCN(C(=S)Nc1cc(Cl)cc(Cl)c1)C(C)c1ccncc1 (stereo not given)	i	i	-8	-1.2	i	i	nt	nt	nt

Assay outcomes as filed in PubChem BioAssay.
